# Source: PubChem (NMMLSC)
# Rows were chosen to be rich in hits. Some 2.3% of all compounds tested hit in one or more screens of this group.
# MEKK2mut PB1 HTS: signal of MEK5 binding to mutant human MEKK2 PB1 domain; bead flow cytometry, Alexa488-MEK5 binding to MEKK2 mutant; percent response, % at 10 µM; 290,000 tested, 0.35% active; in the data active = percent response above about 24%, passing the limit was not always enough
# MEKK2wt PB1 HTS: raises or lowers MEK5 binding to wildtype human MEKK2 PB1 domain; Q9Y2U5; bead flow cytometry, Alexa488-MEK5 binding to MEKK2 WT; actives lie on both sides; binding response (% of control), % at 10 µM; 290,000 tested, 1.1% active; in the data active = binding response below about 67% or above about 130%
# Arr AP2 block: blocks beta-arrestin peptide binding to AP2 adaptin. FITC-arrestin peptide / GST-AP2 beads, flow cytometry; AP2 beta2 appendage carries R879A mutation. inhibition, % at 10 µM. 340,000 tested, 0.31% active;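 active = inhibition above a set limit, near 3 SD of compounds lacking own fluorescence, cut at about 54% in these data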;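 also: plate controls were DMSO wells for no effect and 5 µM unlabelled arrestin peptide for full effect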
#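 Measured by: flow cytometry, FL1 (488/535 nm); Material: AP2 appendage R879A on GSH beads; Evaluation: percent response; Timing: pre-incubation 12 min, peptide binding 1 h, room temperature; Also added: 50 nM FITC-arrestin peptide; Medium: PBS with 0.05% Tween 20 and 0.1% BSA.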
# MEKK3 PB1 HTS: raises or lowers MEK5 binding to the human MEKK3 PB1 domain; bead-based flow cytometry, Alexa488-MEK5 binding to MEKK3; actives lie on both sides; 0 = blocked by unlabeled MEK5, 100 = vehicle; Q99759; AID 1529; 290,000 tested, 1.4% active; binding response (% of control), % at 10 µM;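 active = binding response more than 3 SD above or below the average of its plate-row segment, actives on both sides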;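 also: Alexa488 bead fluorescence after subtracting the streptavidin-only scavenger bead signal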
# Target sequence (Q99759 whole entry, looked up, the tested form may be a part): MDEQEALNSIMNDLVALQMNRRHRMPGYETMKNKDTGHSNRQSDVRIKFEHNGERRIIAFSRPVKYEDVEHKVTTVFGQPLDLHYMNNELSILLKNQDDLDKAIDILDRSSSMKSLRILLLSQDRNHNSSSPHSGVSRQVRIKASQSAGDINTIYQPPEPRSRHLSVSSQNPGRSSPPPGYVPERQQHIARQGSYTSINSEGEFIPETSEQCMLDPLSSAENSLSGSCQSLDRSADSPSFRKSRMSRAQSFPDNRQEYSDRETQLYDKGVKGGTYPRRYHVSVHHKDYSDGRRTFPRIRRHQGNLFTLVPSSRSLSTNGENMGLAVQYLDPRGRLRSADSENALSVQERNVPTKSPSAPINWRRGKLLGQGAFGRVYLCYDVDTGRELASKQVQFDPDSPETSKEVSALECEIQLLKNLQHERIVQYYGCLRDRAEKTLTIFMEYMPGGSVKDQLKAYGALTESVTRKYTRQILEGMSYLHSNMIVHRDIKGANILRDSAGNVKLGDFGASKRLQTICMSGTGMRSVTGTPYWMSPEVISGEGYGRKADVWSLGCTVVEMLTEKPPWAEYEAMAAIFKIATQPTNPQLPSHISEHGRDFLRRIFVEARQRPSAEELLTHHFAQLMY
# MEKK2wt confirm: raises or lowers MEK5 binding to wildtype human MEKK2, retest | shares compounds with MEKK3 PB1 HTS | bead flow cytometry, Alexa488-MEK5 binding to MEKK2 WT; actives lie on both sides | 5,900 tested, 2.4% active | binding response (% of control), % at 10 µM; in the data active = binding response below about 16% or above about 210%; inactive = in between
# MEKK2mut confirm: signal of MEK5 binding to mutant human MEKK2, retest; shares compounds with MEKK3 PB1 HTS; bead flow cytometry, Alexa488-MEK5 binding to MEKK2 mutant; percent response, % at 10 µM; 5,900 tested, 2% active; in the data active = percent response mostly above about 71%, no sharp cut-off; inactive = mostly below about 38%;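 also: higher means compound restores mutant binding toward wildtype level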
# MEKK3 confirm: confirmation of inhibitors of MEK5 binding to human MEKK3 | shares compounds with MEKK3 PB1 HTS | bead flow cytometry, Alexa488-MEK5 binding to MEKK3; stronger effect = lower value | binding response (% of control), % at 10 µM | 5,900 tested, 1.8% active | AID 1894;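 active = binding response below 72% of control, or above a set upper limit, though filed actives all read lower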;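 also: 100% = DMSO only wells and 0% = binding blocked by excess unlabeled MEK5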
# Starred values were filed as active, the others as inactive; nt = not tested or not shown; [ ] = remark or other dose.
SMILES,MEKK2mut PB1 HTS,MEKK2wt PB1 HTS,Arr AP2 block,MEKK3 PB1 HTS,MEKK2wt confirm,MEKK2mut confirm,MEKK3 confirm
CC(C)(C)c1ccc(/C=N/NC(=O)c2ccccn2)cc1,86*,nt,-1,87,108,4,105
S=C(Nc1ccccc1)Nc1ccc(OCc2ccc(Cl)cc2Cl)cc1,-8,97,9,98,nt,nt,nt
CN1CCN(C(=O)c2cccn(Cc3c(Cl)cccc3Cl)c2=O)CC1,4,108,-2,103,nt,nt,nt
Nc1ccc(Sc2nnnn2-c2ccccc2)c(Cl)c1,-26,-3.0*[inhibitor],-6,1.0*[inhibitor],100,-2,102
Cc1ccc(C(=O)NCCc2nnc3c(C(F)(F)F)cc(Cl)cn23)o1,-2,98,33,97,nt,nt,nt
Cn1c(=O)c2ncn(CC(=O)N/N=C/C=C/c3ccccc3)c2n(C)c1=O,-9,91,25,107,nt,nt,nt
CC(NC(=O)COC(=O)CCN1C(=O)C2CC=CCC2C1=O)c1ccc(Br)cc1 (stereo not given),nt,nt,-10,nt,nt,nt,nt
N#CCCCCN1CCCC1,6,100,-1,100,nt,nt,nt
Cc1ccc(C(=O)Nc2ccccc2N2CCCCC2)cc1,-2,99,10,100,nt,nt,nt
COc1ccc(C)cc1Nc1n[n+](-c2ccccc2)c(-c2c(Cl)cccc2Cl)s1,7,127,nt,109,nt,nt,nt
CC1CCc2c(C(=O)NCC3CCCO3)csc2C1 (stereo not given),1,96,-4,99,nt,nt,nt
O=C(Cn1c(=O)n(-c2ccccc2)c(=O)c2oc3ccccc3c21)Nc1ccccc1,0,103,9,131*,106,4,102
CCC1CCCCN1C(=O)CSC1=NN2CCCC(=O)N=C2S1 (stereo not given),27,124,-6,132*,83,-10,83
N#Cc1nc(-c2cccs2)oc1NCCN1CCOCC1,nt,nt,9,nt,nt,nt,nt
CCc1ccccc1NC(=O)C1(S(=O)(=O)c2ccc(C)cc2)CC1,-1,98,-1,101,nt,nt,nt
Cc1ccc(N(Cc2cc3ccc(C)cc3[nH]c2=O)C(=O)c2ccco2)c(C)c1,22,117,-11,132*,102,5,107
COc1ccc(C(C)=O)cc1COC(=O)C1CCN(C(=O)c2ccc(Cl)cc2)CC1,nt,nt,-5,nt,nt,nt,nt
Brc1ccccc1OCCNCc1ccccc1,-11,95,15,88,nt,nt,nt
CCCCCCOC(=O)C[N+](C)(C)CCOC1CC2CCC1(C)C2(C)C (stereo not given),14,202*,23,113,146,23,106
Cc1ccc(-n2[nH]c(C)c(C=NCc3ccncc3)c2=O)cc1,26,125,17,130*,98,1,102
Cc1ccc(N2CC(C(=O)N3CCC(C(=O)Nc4nnc(C(C)(C)C)s4)CC3)CC2=O)cc1 (stereo not given),5,106,8,100,nt,nt,nt
COc1ccc(C[C@H]2CN3C(=NC[C@@H]3Cc3ccccc3)N2C[C@H](C)NC(=O)CCC2CCCCC2)cc1,7,92,nt,109,nt,nt,nt
CCc1ccccc1NC(=O)CN(C)C(=O)Cn1ncc(Cl)c(Cl)c1=O,1,108,4,133*,106,0,106
O=C1C(=O)N(Cc2cccs2)c2ccccc21,1,102,11,104,nt,nt,nt
O=C(Nc1ccccc1C(=O)N1CCOCC1)C1CCCO1 (stereo not given),-26,-1.0*[inhibitor],-5,1.0*[inhibitor],111,8,113
Cc1cc([N+](=O)[O-])cc2c1NC(=O)C2(O)N1CCCC(C)C1 (stereo not given),8,106,2,101,nt,nt,nt
Cc1cccc(/C=N/n2c(-c3cc(-c4ccccc4)n[nH]3)n[nH]c2=S)c1,0,101,8,138*,96,-3,101
CCN(C(=O)Cn1cnc2c1c(=O)n(C)c(=O)n2C)C1CCS(=O)(=O)C1 (stereo not given),nt,nt,4,nt,nt,nt,nt
Cc1cccc(C)c1OCCOCCN1CCN(C)CC1,6,145*,22,105,121,16,102
O=C(Nc1ccc(Cl)c(C(F)(F)F)c1)NC1CC2CCCC(C1)N2Cc1ccccc1 (stereo not given),7,215*,nt,106,171,33,106
